{"data": "Measured values of several laboratories", "target": "Serine/threonine-protein kinase RIO3 (RIOK3, Homo sapiens, UniProt O14730)", "One construct used (O14730 1-519)": "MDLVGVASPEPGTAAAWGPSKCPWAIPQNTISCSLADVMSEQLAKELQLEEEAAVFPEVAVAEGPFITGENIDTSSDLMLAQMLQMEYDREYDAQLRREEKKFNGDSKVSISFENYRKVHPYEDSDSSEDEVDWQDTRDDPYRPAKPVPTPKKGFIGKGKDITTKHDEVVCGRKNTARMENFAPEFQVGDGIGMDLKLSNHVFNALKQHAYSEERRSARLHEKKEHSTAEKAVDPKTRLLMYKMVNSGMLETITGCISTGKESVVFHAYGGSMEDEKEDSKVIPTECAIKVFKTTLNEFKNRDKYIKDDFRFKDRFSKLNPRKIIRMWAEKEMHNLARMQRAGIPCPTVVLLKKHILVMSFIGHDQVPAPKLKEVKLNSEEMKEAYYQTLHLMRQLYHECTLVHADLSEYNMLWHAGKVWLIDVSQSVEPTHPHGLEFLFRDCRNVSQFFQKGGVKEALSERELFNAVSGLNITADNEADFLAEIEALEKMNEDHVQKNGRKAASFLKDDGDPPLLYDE", "note": "Lines come from different studies, so protocols differ."}
{"SMILES": "c1cnn2ncc(-c3ccnc(N4CCC45COC5)n3)c2c1", "test": "binding", "conditions": "1 µM", "remaining binding [%]": 93}
{"SMILES": "CNC(=O)[C@@H]1CC[C@@H](n2c(-c3ccc4cnccc4c3)nc3ccc(C(=O)NCc4cccc(C(N)=O)c4)cc32)C1", "test": "binding, competition with immobilised ligand", "conditions": "1 µM", "remaining binding [%]": 88}
{"SMILES": "Nc1ncc2c(n1)-c1c([nH]c3ccc(C#CC4CC4)cc13)CCCC2", "test": "binding, competition with immobilised ligand", "conditions": "1 µM", "remaining binding [%]": 75}
{"SMILES": "CN(C)c1ncc(F)c(-c2cnn3ncccc23)n1", "test": "binding", "conditions": "1 µM", "remaining binding [%]": 100}
{"SMILES": "O=C(Nc1c[nH]nc1C(=O)NC1CCNCC1)c1cc(F)cc(F)c1", "test": "binding, competition with immobilised ligand", "conditions": "1 µM", "remaining binding [%]": 100}
{"SMILES": "N[C@H]1CCN(c2nccc(-c3cnn4ncccc34)n2)C1", "test": "binding", "conditions": "1 µM", "remaining binding [%]": 81}
{"SMILES": "O=C(N1CCS(=O)(=O)CC1)N1C[C@H](c2ccc(OC(F)(F)F)cc2)C[C@H](c2nc(C3CC3)no2)C1", "test": "cell-free assay, competition with immobilised ligand", "conditions": "1 µM", "remaining binding [%]": 85}
{"SMILES": "FC(F)(F)Oc1cccc(-c2cnc3ccc(-c4ccncc4)nn23)c1", "test": "binding, competition with immobilised ligand", "conditions": "5 µM", "remaining binding [%]": 16}
{"SMILES": "COc1cc(-c2cn(C3CCc4ccccc4N(CC(F)(F)F)C3=O)nn2)ccc1-n1ccc(C)n1 (stereo not shown)", "test": "cell-free assay, competition with immobilised ligand", "conditions": "1 µM", "remaining binding [%]": 100}
{"SMILES": "COc1ccnn2ncc(-c3ccnc(N(C)C)n3)c12", "test": "binding", "conditions": "1 µM", "remaining binding [%]": 100}
{"SMILES": "Cc1cnc(Nc2ccc(C(=O)N3CCC(N4CCCC4)CC3)cc2)nc1-c1cc2ccccc2s1", "test": "binding, competition with immobilised ligand", "conditions": "1 µM", "remaining binding [%]": 0.3}
{"SMILES": "CN(c1nccc(-c2cnn3ncccc23)n1)C1CC1", "test": "binding", "conditions": "1 µM", "remaining binding [%]": 100}
{"SMILES": "CO[C@@H](C)c1c(Nc2ccc([C@@H](N(C)C(=O)C3CCS(=O)(=O)CC3)C(F)(F)F)cc2)cnc2cc(Cl)nn12", "test": "cell-free assay, competition with immobilised ligand", "conditions": "1 µM", "remaining binding [%]": 90}
{"SMILES": "O=C(c1ccc(Nc2ncc(Cl)c(-c3cc4ccccc4s3)n2)cc1)N1CCC(N2CCCC2)CC1", "test": "binding, competition with immobilised ligand", "conditions": "1 µM", "remaining binding [%]": 0}
{"SMILES": "CC(C)(O)c1cncc(-c2nc3ccc(F)cc3n2C2CC2)c1", "test": "cell-free assay, competition with immobilised ligand", "conditions": "1 µM", "remaining binding [%]": 100}
{"SMILES": "CC1CCCN1c1nccc(-c2cnn3ncccc23)n1 (stereo not shown)", "test": "binding", "conditions": "1 µM", "remaining binding [%]": 100}
{"SMILES": "CCCOc1ccc([C@H]2[C@H](C(=O)O)[C@@H](c3ccc4c(c3)OCO4)CN2CC(=O)Nc2c(CC)cccc2CC)cc1", "test": "cell-free assay, competition with immobilised ligand", "conditions": "1 µM", "remaining binding [%]": 100}
{"SMILES": "c1cncc(-c2cccc(Nc3nccc(NC4CCCCC4)n3)c2)c1", "test": "binding, competition with immobilised ligand", "conditions": "10 µM", "remaining binding [%]": 80}
{"SMILES": "O=C1NC(c2ccccn2)Sc2ccccc21 (stereo not shown)", "test": "cell-free assay, competition with immobilised ligand", "conditions": "1 µM", "remaining binding [%]": 91}
{"SMILES": "C[C@H]1CCN(c2nccc(-c3cnn4ncccc34)n2)C1", "test": "binding", "conditions": "1 µM", "remaining binding [%]": 100}
{"SMILES": "CNC(=O)c1ccc(Nc2ncc(C(F)(F)F)c(NCc3nccnc3N(C)S(C)(=O)=O)n2)cc1", "test": "cell-free assay, competition with immobilised ligand", "conditions": "0.1 µM", "remaining binding [%]": 55}
{"SMILES": "O=C(c1ccc(Nc2nccc(-c3cc4ccccc4s3)n2)cc1)N1CCC(N2CCCC2)CC1", "test": "binding, competition with immobilised ligand", "conditions": "1 µM", "remaining binding [%]": 0.9}
